High-throughput results as filed in PubChem.
A selection: hits, their analogues and other compounds. The true share with any hit is near 3.2%.
DAX1 inh-1: blocks DAX1 repression of SF-1 activated StAR promoter. HEK293T StAR-luciferase reporter, SF-1/DAX-1 repression relief. inhibition, % at 6.8 µM. 370,000 compounds, 1.1% hits;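 active = inhibition above the mean over all tested compounds plus 3 SD, cut at about 3.6% in these data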;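 note: 0% = DAX-1 cells with DMSO and 100% = cells lacking DAX-1 with DMSO; higher inhibition means more luminescence from relief of DAX-1 repression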
SMARCA2 activ: SMARCA2 function activation, primary screen; MG213 cells, MMTV-luciferase reporter, dexamethasone, overnight; activation, % at 9.1 µM; 370,000 compounds, 1% hits; in the data active = activation above about 7.8%;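 note: 0% = vehicle wells and 100% = reference activator wells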
GASC-1 inh: human JMJD2C demethylase inhibition | AID 2099 | Q9H3R0 | inhibition, % at 2.35 µM | GST-JMJD2C(1-420) H3K9me3 demethylation, DELFIA europium | 330,000 compounds, 0.069% hits;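 active = more than half of a compound's replicate wells show inhibition beyond 50%, single wells judged on their own value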;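 note: signal counts dimethyl H3K9 product captured on neutravidin plate; 0% = median of DMSO wells and 100% = 0.3 times that DMSO median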
NR2E3 ag-1: activates human NR2E3 receptor; Q9Y5X4; CHO-S Gal4-NCOR/VP16-NR2E3 two-hybrid, luciferase; inhibition of corepressor binding, % at 3.98 µM; 360,000 compounds, 0.35% hits;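 active = inhibition above the mean of all tested compounds plus 3 SD, cut at about 70% in these data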;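 note: 0% = DMSO with NR2E3 transfected cells and 100% = cells lacking NR2E3 construct; higher means lower luciferase signal from less NR2E3 corepressor binding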
Target sequence (Q9Y5X4 whole entry, looked up, the tested form may be a part): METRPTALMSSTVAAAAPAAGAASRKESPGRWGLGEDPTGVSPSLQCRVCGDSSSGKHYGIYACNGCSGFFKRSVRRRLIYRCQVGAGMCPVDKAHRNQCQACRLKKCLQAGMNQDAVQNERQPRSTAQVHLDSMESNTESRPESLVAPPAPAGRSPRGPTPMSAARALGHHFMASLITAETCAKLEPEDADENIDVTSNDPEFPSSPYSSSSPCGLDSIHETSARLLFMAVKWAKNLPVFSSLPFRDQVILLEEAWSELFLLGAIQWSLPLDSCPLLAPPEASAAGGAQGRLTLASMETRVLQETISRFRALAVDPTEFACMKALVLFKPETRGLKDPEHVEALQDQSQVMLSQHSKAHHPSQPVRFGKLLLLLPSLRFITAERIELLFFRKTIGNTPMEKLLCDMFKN
DAX1 inh-2: inhibitors of human orphan nuclear receptor DAX1 (NR0B1); P51843; HEK293 Gal4-DAX1 luciferase reporter, luminescence; inhibition, % at 6.75 µM; 340,000 compounds, 0.99% hits;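 active = inhibition above the mean over all tested compounds plus 3 SD, cut at about 4.2% in these data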;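 note: 0% = DAX1-transfected cells with DMSO and 100% = empty-vector control cells with DMSO; inhibition shows as a rise in luminescence from relieved DAX1 repression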
NR2E3 ag-2: activates human photoreceptor nuclear receptor NR2E3; GST-NR2E3/biotin-RetCOR TR-FRET, 1536-well; inhibition of corepressor binding, % at 4.78 µM; 320,000 compounds, 0.12% hits; AID 2300;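 active = percent inhibition above the cutoff of mean plus 3 SD of all tested compounds, set per screening campaign, cut at about 20% in these data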;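 note: 0% = DMSO wells and 100% = biotin wells as full block of FRET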
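Test system – NR2E3–RetCOR corepressor complex · Quantity – NR2E3 fusion 1.35 nM · Buffer or medium – Tris pH 7.5 · Incubation – Compound–protein incubation for 5 h at 4 °C · Technique – TR-FRET, Eu(K)-anti-GST donor, streptavidin-D2 acceptor, ex 340, em 617/671 nm · Evaluation – percent inhibition of 671/617 nm emission ratio versus biotin and DMSO controls · Plate – 1536-well format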
* marks the source's active call; other numbers are inactive results; x = no result given.

SMILES	DAX1 inh-1	SMARCA2 activ	GASC-1 inh	NR2E3 ag-1	DAX1 inh-2	NR2E3 ag-2
CC1(c2cccc(Br)c2)NC(=O)N(CC(=O)Nc2cccnc2Cl)C1=O (stereo not drawn)	3.7*	-2.8	2.3	-12.8	-0.7	1.9
Cc1cccc(N(C(=O)CNC(=O)c2ccco2)C(C(=O)NC2CCCC2)c2cccnc2)c1C (stereo not drawn)	0.1	-0.9	-5.7	-8.1	0.4	-2.2
Cc1nn(-c2ccccc2)c(Cl)c1C(=O)N1CCN(C)CC1	-0.8	-1.1	3.6	-17.8	9.1*	3.9
Cc1ccc(NCc2nc3ccccc3n2C)c(C)c1	3.7*	2.2	0.0	-114.2	-0.6	1.5
C[C@@]12C[C@@H]3C(=O)N(Cc4ccccc4)CC(=O)N3[C@@H]1N(S(=O)(=O)c1ccccc1)c1ccccc12	0.0	-0.5	x	x	x	x
Cn1cc(SCC(=O)Nc2nccs2)c2ccccc21	4.4*	5.3	3.8	1.2	2.7	-2.0
CC(c1ccccc1)n1cc(C(=O)NCCCn2ccnc2)nn1 (stereo not drawn)	-0.2	0.6	55.2*	2.2	0.6	-0.3
O=C(/C=C(\Nc1cccc(C(F)(F)F)c1)c1ccccc1)c1ccccc1	0.6	-0.2	x	x	x	x
C=CCN1C=CC(=C/C=C(/C#N)C(=O)OCC)C=C1	3.4	4.0	3.6	-107.8	2.6	-12.0
Oc1cccc(/C=C/c2ccc3cccc(O)c3n2)c1	3.6*	2.7	-0.2	-159.7	2.8	0.8
COCC1CCN(C(=O)c2cc(COc3ccc(OC)cc3Cl)on2)C1 (stereo not drawn)	2.2	6.4	x	-65.1	0.3	x
COc1ccc(CC(=O)NC2CCCCN(Cc3ccc(Cl)cc3)C2=O)cc1OC (stereo not drawn)	-2.4	-1.2	x	x	x	x
CC(=O)O[C@H]1CC[C@@]2(C)C(CCC3C2CC[C@]2(C)OC(=O)CCC32)C1 (stereo partly drawn)	1.1	1.1	8.2	-8.7	5.0*	0.0
C=C(C)Cn1cnc2c(oc3nc4c(cc32)CCCC4)c1=O	1.4	1.8	2.4	-68.1	6.6*	0.4
CC(C)(CC(=O)O)CC(=O)Nc1ccc2c(c1)ncn2CCc1ccccc1	-0.1	-1.0	5.4	-6.0	4.5*	-3.5
CCOC(=O)N1CCN(c2ccc(C(F)(F)F)cn2)CC1	-0.1	7.9*	5.8	2.5	0.8	0.6
CCOc1ccccc1N1C(=O)CC(Sc2n[nH]c(-c3ccccc3)n2)C1=O (stereo not drawn)	-0.2	4.6	3.2	-1.1	4.8*	2.2
COc1ccc(CC(=O)c2ccc(O)cc2O)cc1	3.2	5.3	-23.0	-93.9	5.8*	4.5
Cc1nc(Nc2ccc(S(N)(=O)=O)cc2)sc1-c1ccccc1	0.3	2.9	-0.4	-1.8	-0.7	0.3
COc1ccc(OCc2cc(C(=O)N3CCN(CC4CC4)CC3)no2)c(Cl)c1	3.6*	3.0	-1.6	-55.4	1.6	7.2
CC1CCc2nn(CC(=O)NCCN3CCCCC3C)cc2C1 (stereo not drawn)	0.6	-0.3	-14.0	-57.8	5.8*	-1.1
Cn1c2ccccc2c(=O)c2cc(C#CC3(O)CCCCC3)ccc21	0.4	0.2	3.3	-3.9	-1.6	-0.6
O=C(Cc1ccccc1)Nc1scc(-c2ccccc2)c1C(=O)N1CCOCC1	x	x	21.8	-1.1	-1.6	0.6
O=C1c2ccccc2-c2nnc(-c3ccc(F)cc3)cc21	2.4	3.9	-5.2	-47.0	7.1*	1.5
COc1ccc(CCn2nc(C)c([N+](=O)[O-])c2C)cc1	4.2*	3.4	19.1	-90.1	1.4	-0.5
SMILES	DAX1 inh-1	SMARCA2 activ	GASC-1 inh	NR2E3 ag-1	DAX1 inh-2	NR2E3 ag-2
O=c1nc(-c2ccccc2)c2cc(Br)ccc2[nH]1	-0.2	1.2	55.8	9.6	0.1	-0.8
Cc1cccc(C2=NN(c3ccccc3)[C@@H](C(=O)N3CCOC3=O)[C@@H]2C)c1	3.7*	0.5	x	-28.1	0.0	x
COC(=O)C[C@@H]1CC[C@@H]2[C@@H](COc3ccc(NC(=O)Nc4cccc(Cl)c4)cc3C(=O)N2C)O1	-2.0	-4.9	x	x	x	x
CN(C)C=NC(=O)c1cc(C(=O)c2ccc(C(C)(C)C)cc2)c[nH]1	4.4*	4.2	2.7	-100.8	0.7	-2.3
COc1cccc(N2CCN(C(=O)Cn3c(=O)oc4ccccc43)CC2)c1	0.1	0.8	-3.6	-17.7	4.3*	-2.9
COCCCn1c(=O)/c(=C\c2ccccc2OC(C)C)s/c1=C(/C#N)C(=O)Nc1ccc(C(=O)O)cc1	-1.1	1.1	19.4	15.6	0.5	2.9
COc1ccc(-c2cc(-c3ccc(Cl)cc3)n[nH]2)c(O)c1	2.1	1.2	-0.4	-220.0	5.4*	0.0
